Bioassay records from PubChem BioAssay.
Kir21 inh – inhibitors of mouse Kir2.1 inward-rectifier potassium channel; AID 1672; B-score at 10 µM; HEK293-Kir2.1, FluxOR thallium flux fluorescence; stronger effect = lower value; actives 0.85% (n = 310,000); P35561;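 active = fluorescence ratio B-score at or below minus 3 SD of library scores, with starting-brightness B-score within 2 SD, cut at about -4.2 in these data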;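 note: channel flux triggered by added potassium and thallium sulfate stimulus; B-score of peak minus minimum fluorescence over baseline after thallium stimulus; more negative B-score means stronger Kir2.1 block with less thallium influx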
KCNQ1 pot – human KCNQ1 channel potentiation or activation. actives 0.35% (n = 310,000). B-score at 10 µM. CHO-K1 KCNQ1, thallium flux FluxOR fluorescence; stronger effect = higher value. P51787;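 active = fluorescence ratio B-score, a plate-corrected score, at least three library SD, with initial intensity B-score within 5 SD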
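System: CHO-K1 cells stably expressing KCNQ1 / Medium: assay buffer for compound exposure, DMSO matched across wells / Reagent: thallium- and potassium-containing depolarizing buffer / Compound: one concentration, matched DMSO / Incubation: 20 min compound pretreatment at room temperature / Measured by: kinetic FluxOR fluorescence, 10 s baseline plus 110 s post-stimulus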
hERG protect – hERG (human) protection from proarrhythmic block. Q12809. activation (rescue from dofetilide block), less the hit threshold, % at 10 µM. AID 1511. actives 0.51% (n = 310,000). CHO-hERG, FluxOR thallium flux, dofetilide IC70 present;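 active = activation above the mean of controls blocked by dofetilide plus 5 SD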;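 note: thallium influx through hERG after potassium depolarization seen as dye fluorescence rise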
Target sequence (Q12809 whole entry, looked up): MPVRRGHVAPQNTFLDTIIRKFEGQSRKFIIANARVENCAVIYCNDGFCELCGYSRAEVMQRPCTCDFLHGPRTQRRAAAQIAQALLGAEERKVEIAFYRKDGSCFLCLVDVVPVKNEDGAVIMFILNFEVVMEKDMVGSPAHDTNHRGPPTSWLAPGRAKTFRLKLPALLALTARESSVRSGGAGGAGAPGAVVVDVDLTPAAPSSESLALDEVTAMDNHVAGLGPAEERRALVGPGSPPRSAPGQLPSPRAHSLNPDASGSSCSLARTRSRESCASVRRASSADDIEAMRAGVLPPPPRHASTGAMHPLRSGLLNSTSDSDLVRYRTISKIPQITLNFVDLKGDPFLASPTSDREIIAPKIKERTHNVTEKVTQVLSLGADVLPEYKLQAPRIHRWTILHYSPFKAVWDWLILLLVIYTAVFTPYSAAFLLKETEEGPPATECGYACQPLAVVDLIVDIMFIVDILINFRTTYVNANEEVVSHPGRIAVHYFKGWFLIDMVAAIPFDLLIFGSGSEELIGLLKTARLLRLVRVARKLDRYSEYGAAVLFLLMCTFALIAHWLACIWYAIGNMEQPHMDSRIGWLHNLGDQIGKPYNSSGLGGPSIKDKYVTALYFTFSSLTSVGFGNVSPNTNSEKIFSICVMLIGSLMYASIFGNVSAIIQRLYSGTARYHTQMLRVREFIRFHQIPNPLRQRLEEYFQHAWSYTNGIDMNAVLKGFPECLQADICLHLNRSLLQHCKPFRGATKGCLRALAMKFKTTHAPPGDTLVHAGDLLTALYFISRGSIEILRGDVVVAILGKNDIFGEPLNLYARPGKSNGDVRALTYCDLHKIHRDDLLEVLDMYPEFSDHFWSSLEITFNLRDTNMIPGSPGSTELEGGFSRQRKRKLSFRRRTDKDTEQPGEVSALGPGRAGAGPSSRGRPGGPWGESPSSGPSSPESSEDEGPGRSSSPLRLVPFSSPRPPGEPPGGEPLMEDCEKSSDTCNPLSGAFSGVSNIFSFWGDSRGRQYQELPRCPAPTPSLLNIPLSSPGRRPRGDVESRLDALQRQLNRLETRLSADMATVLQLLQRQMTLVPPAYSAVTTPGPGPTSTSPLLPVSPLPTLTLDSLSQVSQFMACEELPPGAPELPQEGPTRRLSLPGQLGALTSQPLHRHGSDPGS
KCNQ1 inh – blocks the human KCNQ1 potassium channel; P51787; CHO-K1 KCNQ1, FluxOR thallium flux fluorescence; stronger effect = higher value; B-score at 10 µM; actives 1.3% (n = 310,000); AID 2642;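 active = compounds whose thallium flux B-score, printed positive for inhibition, exceeds three library SD while starting fluorescence stays within three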;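 note: channel opened by potassium depolarization with thallium stimulus after 20 min compound exposure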
KCNK9 block – inhibitors of human KCNK9 two-pore domain potassium channel; B-score at 10 µM; HEK293 KCNK9, FluxOR thallium flux fluorescence; stronger effect = lower value; actives 1.2% (n = 310,000);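 active = ratio B-score over 3 SD below the library mean, with starting fluorescence within 5 SD of its mean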;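 note: negative B-score means less thallium flux so channel inhibition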
KCNK3 block – human KCNK3 channel inhibition, primary screen; O14649; CHO-KCNK3 thallium flux, FluxOR fluorescence; stronger effect = lower value; B-score at 10 µM; actives 0.84% (n = 340,000); AID 602410;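 active = B-score under library mean minus 4 SD, starting fluorescence ratio at most library mean plus 5 SD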;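 note: more negative B-score means stronger inhibition of thallium flux through KCNK3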
Large screens that a line does not name were inactive. This is a sample that favours compounds with a hit; in the whole collection about 3.8% have one here.

O=C(NC(=S)Nc1ccccc1)c1csnn1	KCNQ1 pot 116, hERG protect 63
Cc1ccc(S(=O)(=O)N2CCC[C@H]2C(=O)NC2CCCCC2)cc1	none (no result: Kir21 inh, KCNQ1 pot, hERG protect, KCNQ1 inh, KCNK9 block)
Oc1ccc(/C=N/N(c2ccccc2)c2ccccc2)cc1O	KCNQ1 inh 6
Cc1ccc(C(NC(=O)NC(C)c2ccccc2)C(Cl)(Cl)Cl)cc1F (configuration not stated)	KCNQ1 inh 7
O=C1N=C(N2CCC(Cc3ccccc3)CC2)S/C1=C/c1cn[nH]c1-c1ccccc1	KCNQ1 inh 9
COc1cc2[nH]c(C(=O)NCc3ccccc3)cc2c(OC)c1OC	Kir21 inh -6.3
S=C(Nc1ccccc1)Nc1cc(Cl)ccc1Oc1ccccc1	KCNQ1 inh 9
COc1ccc(O)c(CN2CCC(n3nccc3NC(=O)C3CCCC3)CC2)c1	none
O=C1NC(=O)/C(=C/c2ccc(-c3cccc([N+](=O)[O-])c3)o2)S1	KCNQ1 inh 12
O=C1C=CN2CCOCC2C1 (configuration not stated)	none (no result: Kir21 inh, KCNQ1 pot, hERG protect, KCNQ1 inh, KCNK9 block)
CC1(C)Cc2c(ccc3ccccc23)C2=C(C(=O)N3CCCC3)C(=O)C(=O)N21	hERG protect 5.1
CCOC(=O)c1ccccc1NC(=O)C1CC(=O)N(C2CCCCC2)C1 (configuration not stated)	none
O=C(Cn1c(=O)n(-c2ccccc2)c(=O)c2sccc21)N1CCCC1	KCNQ1 inh 6
N#CC(C(=O)Nc1cccc(Cl)c1)=C1Nc2ccccc2N1	none
COc1ccccc1NS(=O)(=O)c1ccc2oc(N)nc2c1	Kir21 inh -4.33
NC(=O)c1cc([N+](=O)[O-])ccc1Nc1ccccc1	none (no result: Kir21 inh, KCNQ1 pot, hERG protect, KCNQ1 inh, KCNK9 block)
CC(C)(C)NC(=O)COC(=O)c1ccccc1OCC(=O)Nc1ccc(Br)cc1	none
C/C(=N\NC(=O)c1ccccc1OCCOc1ccccc1)c1ccccc1F	KCNK3 block -10 (no result: Kir21 inh, KCNQ1 pot, hERG protect, KCNQ1 inh, KCNK9 block)
CCCN1C(=O)/C(=C\C=C2/C=CN(CC)c3ccccc32)SC1=S	none
Cc1ccc(S(=O)(=O)Nc2ccccc2CNc2ccccn2)cc1	none
COc1ccccc1C=NNC(=O)c1ccccc1OCCOc1ccccc1	KCNK3 block -10 (no result: Kir21 inh, KCNQ1 pot, hERG protect, KCNQ1 inh, KCNK9 block)
O=C(NS(=O)(=O)N1CCOCC1)C1=C(N2CCCC2)COC1=O	none (no result: Kir21 inh, KCNQ1 pot, hERG protect, KCNQ1 inh, KCNK9 block)
CC(C)(C)[C@@H]1COC(=O)[C@H](Cc2ccc(F)cc2)CC/C=C\C[C@@H](CC(=O)N(CCO)Cc2ccccc2)C(=O)N1	none (no result: Kir21 inh, KCNQ1 pot, hERG protect, KCNQ1 inh, KCNK9 block)
O=C1c2ccccc2C2(c3ccccc3)NCCCN12 (configuration not stated)	none
O=C(NC(=S)Nc1ccccc1N1CCCC1)c1ccc(-c2cccc([N+](=O)[O-])c2)o1	KCNQ1 pot 8
Cc1c(C#N)c(N)c(C(=O)c2ccccc2)n1Cc1ccccc1	Kir21 inh -5.2
Cc1cc(-c2nnc(SCC(=O)Nc3ccc(C(F)(F)F)cc3)n2C)no1	hERG protect 6.2
CC1(C)COC(c2ccc3c(c2)OCO3)OC1	none (no result: Kir21 inh, KCNQ1 pot, hERG protect, KCNQ1 inh, KCNK9 block)
C[C@@H]1CC=C[C@H]2[C@H]1C(=O)N(Cc1ccccc1)[C@H]2c1ccc(F)c(Br)c1	KCNQ1 inh 10, KCNK9 block -19 (no result: KCNK3 block)
CCOC(=O)c1c(NC(=O)CSc2nnc3c(Cl)cc(Cl)cn23)sc2c1CCC2	Kir21 inh -4.3
COc1ccccc1C(=O)n1nc(-c2ccccc2)nc1NCc1ccco1	KCNK9 block -7.7
CN1CCN(c2nc(-c3ccccc3)c3cc(Cl)ccc3n2)CC1	Kir21 inh -9.6
CC(=O)N(Cc1ccc(F)cc1)C1=C(NCc2ccccc2)C(=O)c2ccccc2C1=O	KCNK9 block -7.9
C[C@@H]1C(=O)OC[C@H]1NC(=O)OCc1ccccc1	none
O=C(NC1CC1)c1cccc(NC(=O)c2cnn(-c3ccccc3)n2)c1	none (no result: Kir21 inh, KCNQ1 pot, hERG protect, KCNQ1 inh, KCNK9 block)
O=C(NCc1cccc(C(F)(F)F)c1)c1ccc2c(c1)OCO2	none
Oc1ccccc1Nc1nc(NCC2CCCO2)c2ccccc2n1 (configuration not stated)	Kir21 inh -12
COc1ccc(C(=O)NNC(=O)C(=O)Nc2ccc(C)c(Cl)c2)cc1	KCNQ1 pot 58, hERG protect 97
Cc1cc(OC(F)F)ccc1NC(=O)Nc1ccc([N+](=O)[O-])cc1	KCNQ1 inh 6
Nc1nc(Nc2cccc(Cl)c2)n[nH]1	none
O=C1CCCCN1CCC(=O)N1CCCC(Nc2ccccc2)C1 (configuration not stated)	none
CCn1c(-c2cc(-c3ccc(OC(C)C)cc3)nc3ccccc23)n[nH]c1=S	KCNQ1 inh 6
CCN1CCN(Cc2c(O)ccc3c2O/C(=C\C=C\c2ccccc2OC)C3=O)CC1	KCNQ1 inh 6
Oc1c(Br)cc(Br)cc1C=Nc1ccc2c(c1)OCO2	KCNQ1 pot 14
OC(COc1c(F)cc(Br)cc1F)CN1CCc2ccccc2C1 (configuration not stated)	Kir21 inh -6.98
CC(C)Oc1cccc(C2NC(=O)c3ccccc3O2)c1 (configuration not stated)	none
C(=C\c1nc(N2CCCC2)c2ccccc2n1)/c1ccccc1	KCNK9 block -7.2
CCCCc1nc2sc3c(SCCN(C)C)ncnc3c2c2c1CCC2	KCNQ1 pot 21
Cc1cccc(Cc2ncc(C(F)(F)F)cc2Cl)c1	none
CSc1nc2ccc3nc(NC(=O)c4ccc(C)cc4)sc3c2s1	none
CCSc1ccccc1C(=O)Nc1ccc([N+](=O)[O-])cc1OC	none
CN(C(=O)Cn1cccc1C1=NC(c2ccccc2)CO1)c1ccccc1 (configuration not stated)	Kir21 inh -4.7
Cc1ccc(C(=O)c2coc3ccc(O)c(CN4CCN(C)CC4)c23)cc1	Kir21 inh -4.6
Cc1ccccc1CN(C)CC(=O)Nc1ccccc1Oc1ccccc1	KCNK9 block -7.54
COc1cc(C2Nc3ccccc3C(=O)N2c2ccc(Cl)cc2)c(Cl)cc1OCC(=O)O (configuration not stated)	none
COc1cc(C2Nc3ccccc3C(=O)N2c2ccccc2)c(Br)cc1OCC(=O)O (configuration not stated)	none
O=C(COc1ccc([N+](=O)[O-])cc1)NC(=O)NC1CCS(=O)(=O)C1 (configuration not stated)	none (no result: Kir21 inh, KCNQ1 pot, hERG protect, KCNQ1 inh, KCNK9 block)
O=C(c1cccc2c1-c1ccccc1C2)N1CCCCC1	none
CN(CC1CCOCC1)C(=O)CC1C(=O)NCCN1Cc1cccc(Oc2ccccc2)c1 (configuration not stated)	none
